Assay results gathered from unrelated publications.
Each line is one published result; the experiments were not run side by side.
Target: MAP/microtubule affinity-regulating kinase 3 (MARK3, Homo sapiens, UniProt P27448)

| assay | conditions | remaining binding | Structure (SMILES) |
| --- | --- | --- | --- |
| binding, competition with immobilised ligand | 1 µM | 100% | O=C(NCCCN1CCOCC1)c1ccc(Nc2ncc(Cl)c(-c3ccc(Cl)s3)n2)cc1 |
| cell-free assay, competition with immobilised ligand | 10 µM | 85% | CC(C)(C)c1ccc(-c2nc(CBr)nn2-c2cccc(O)c2)cc1 |
| cell-free assay, competition with immobilised ligand | 1 µM | 100% | C[C@@H]1CN(c2cc(-c3nn(C)c4ccc(OC5(C)CC5)cc34)ncn2)C[C@H](C)O1 |
| binding, competition with immobilised ligand | 1 µM | 100% | O=C(Nc1c[nH]nc1C(=O)NC1CCNCC1)c1cc(F)cc(F)c1 |
| binding | 1 µM | 100% | c1cnn2ncc(-c3ccnc(N4CCC45COC5)n3)c2c1 |
| cell-free assay, competition with immobilised ligand | 1 µM | 100% | O=C(Nc1ccc(Oc2ccc(F)cc2)cc1)N1CCc2ncccc2[C@H]1c1ccc(F)cc1 |
| binding, competition with immobilised ligand | 1 µM | 100% | O=C(c1ccc(Nc2nccc(-c3cc4ccccc4s3)n2)cc1)N1CCC(N2CCCC2)CC1 |
| binding, competition with immobilised ligand | 1 µM | 97% | Nc1ncc2c(n1)-c1c([nH]c3ccc(C#CC4CC4)cc13)CCCC2 |
| binding, competition with immobilised ligand | 10 µM | 99% | c1cncc(-c2cccc(Nc3nccc(NC4CCCCC4)n3)c2)c1 |
| binding | 1 µM | 57% | N[C@H]1CCN(c2nccc(-c3cnn4ncccc34)n2)C1 |
| binding, competition with immobilised ligand | 0.1 µM | 93% | C[C@@H](c1ccc(-n2cnc3c(N)ncnc32)cc1)N1CCc2nn(C)c(Cc3ccccc3)c2C1=O |
| cell-free assay, competition with immobilised ligand | 1 µM | 100% | CC(=O)Nc1c(C(C)=O)c(=O)n(C)c2nc(-c3ccc(Cl)cc3Cl)c(-c3ccc(Cl)cc3)cc12 |
| binding, competition with immobilised ligand | 1 µM | 92% | COc1cnc(Nc2cccc(S(N)(=O)=O)c2)nc1N1CCN(c2ccccc2)C(=O)C1 |
| binding, competition with immobilised ligand | 50 nM | 100% | C[C@@H]1CN(c2ccc3ncc(-c4ccc5[nH]nc(C6CC6)c5c4)n3n2)C[C@H](C)O1 |
| binding | 1 µM | 44% | COc1ccnn2ncc(-c3ccnc(N(C)C)n3)c12 |
| binding, competition with immobilised ligand | 1 µM | 100% | O=C(c1ccc(Nc2ncc(Cl)c(-c3cc4ccccc4s3)n2)cc1)N1CCC(N2CCCC2)CC1 |
| cell-free assay, competition with immobilised ligand | 1 µM | 89% | O=C(Nc1cccnn1)N1CCC(=Cc2cccc(Oc3ccc(C(F)(F)F)cn3)c2)CC1 |
| binding | 1 µM | 100% | CN(CCCC(F)(F)F)c1nccc(-c2cnn3ncccc23)n1 |
| cell-free assay, competition with immobilised ligand | 1 µM | 96% | CO[C@H]1CC[C@H](CNc2ccc(S(=O)(=O)NC(=O)c3ccc(N4CCN(CC5=C(c6ccc(Cl)cc6)CC(C)(C)CC5)CC4)cc3Oc3cnc4[nH]ccc4c3)cc2[N+](=O)[O-])CC1 |
| binding, competition with immobilised ligand | 1 µM | 59% | CNC(=O)[C@@H]1CC[C@@H](n2c(-c3ccc4cnccc4c3)nc3ccc(C(=O)NCc4cccc(C(N)=O)c4)cc32)C1 |
| binding | 1 µM | 100% | C[C@@H]1CCN(c2nccc(-c3cnn4ncccc34)n2)C1 |
| binding, competition with immobilised ligand | 1 µM | 100% | Cc1c(C(=O)O)cc(-c2ccc(C3CCNCC3)cc2)c2ccc(-c3ccc(C(F)(F)F)cc3)cc12 |
| binding | 1 µM | 100% | CN(c1nccc(-c2cnn3ncccc23)n1)C1CC1 |
| cell-free assay, competition with immobilised ligand | 1 µM | 99% | CN(C)C(=O)Cn1cc(-c2nc([C@@](C)(c3ccc(-c4cnc(N)nc4)cc3)C3CC3)no2)cn1 |
